From ChEMBL document CHEMBL4270522, “Halogenated trimethoprim derivatives as multidrug-resistant Staphylococcus aureus therapeutics” (Bioorg Med Chem, 2018)
Converted amounts (≈) assume the structure as drawn.

How the values were obtained:
Staphylococcus aureus [1] = experiment: Antibacterial activity against hospital-associated methicillin-resistant Staphylococcus aureus COL after 20 hrs by CLSI microdilution assay; type: functional
Staphylococcus aureus [2] = experiment: Synergistic antibacterial activity against methicillin-resistant Staphylococcus aureus USA300 in presence of sulfamethoxazole after 20 hrs by broth microdilution-based checkerboard titration assay; type: functional
Staphylococcus aureus [3] = experiment: Synergistic antibacterial activity against methicillin-susceptible Staphylococcus aureus ATCC 29213 assessed as fractional inhibitory concentration index in presence of sulfamethoxazole after 18 hrs by broth microdilution-based checkerboard titration assay; type: functional
Staphylococcus aureus [4] = experiment: Synergistic antibacterial activity against methicillin-susceptible Staphylococcus aureus ATCC 29213 in presence of sulfamethoxazole after 20 hrs by broth microdilution-based checkerboard titration assay; type: functional
Staphylococcus aureus [5] = experiment: Antibacterial activity against methicillin-resistant Staphylococcus aureus USA300 after 20 hrs by CLSI microdilution assay; type: functional; conditions: USA300, 20 h
Staphylococcus aureus [6] = experiment: Synergistic antibacterial activity against hospital-associated methicillin-resistant Staphylococcus aureus COL assessed as fractional inhibitory concentration index in presence of sulfamethoxazole after 18 hrs by broth microdilution-based checkerboard titration assay; type: functional
Staphylococcus aureus [7] = experiment: Antibacterial activity against methicillin-resistant Staphylococcus aureus USA300 at 5 ug after 18 to 20 hrs by CLSI disk diffusion assay; type: functional; conditions: read-out: DIZ
Summary of the method: (§1)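 Disk diffusion on 4 mm Mueller-Hinton agar swabbed with about 10^8 CFU/mL suspension in PBS; 6 mm paper disk loaded with 5 µg compound in DMSO; 37 °C ambient air for 18–20 h; diameter of the complete inhibition zone measured in mm with callipers from the plate back; at least three independent experiments, mean with standard error; 6 mm means no inhibition.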

Staphylococcus aureus [8] = experiment: Synergistic antibacterial activity against hospital-associated methicillin-resistant Staphylococcus aureus COL in presence of sulfamethoxazole after 20 hrs by broth microdilution-based checkerboard titration assay; type: functional
Staphylococcus aureus [9] = experiment: Synergistic antibacterial activity against methicillin-resistant Staphylococcus aureus USA300 assessed as fractional inhibitory concentration index in presence of sulfamethoxazole after 18 hrs by broth microdilution-based checkerboard titration assay; type: functional
Staphylococcus aureus [10] = experiment: Antibacterial activity against hospital-associated methicillin-resistant Staphylococcus aureus COL at 5 ug after 18 to 20 hrs by CLSI disk diffusion assay; type: functional; conditions: read-out: DIZ; summary of the method: as §1
Staphylococcus aureus [11] = experiment: Potentiation of sulfamethoxazole-mediated antibacterial activity against hospital-associated methicillin-resistant Staphylococcus aureus COL assessed as sulfamethoxazole MIC after 20 hrs by CLSI microdilution assay (reference value: 200 microg/ml); type: functional
Staphylococcus aureus [12] = experiment: Potentiation of sulfamethoxazole-mediated antibacterial activity against methicillin-resistant Staphylococcus aureus USA300 assessed as sulfamethoxazole MIC after 20 hrs by CLSI microdilution assay (reference value: 100 microg/ml); type: functional; conditions: USA300, 20 h
Staphylococcus aureus [13] = experiment: Antibacterial activity against methicillin-susceptible Staphylococcus aureus ATCC 29213 after 20 hrs by CLSI microdilution assay; type: functional; conditions: ATCC 29213, 20 h
Staphylococcus aureus [14] = experiment: Antibacterial activity against methicillin-susceptible Staphylococcus aureus ATCC 25923 at 5 ug after 18 to 20 hrs by CLSI disk diffusion assay; type: functional; conditions: read-out: DIZ
Summary of the method: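 Mueller-Hinton agar, 4 mm deep, swabbed with PBS-diluted overnight TSB culture (~10^8 CFU/mL). Paper disk (6 mm) loaded with compound in DMSO, incubated 37 °C in ambient air. Complete inhibition zone diameter read from plate back with callipers; 6 mm means no inhibition. At least three independent experiments, mean with standard error.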

Staphylococcus aureus [15] = experiment: Bactericidal activity against hospital-associated methicillin-resistant Staphylococcus aureus COL preincubated for 20 hrs followed by agar plating and measured after 18 to 20 hrs; type: functional
Summary of the method: (§2)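 MBC taken from broth microdilution (final about 10^5 CFU/mL, Mueller-Hinton broth, 37 °C for 20 h). Clear wells (basal optical density) were spread on TSA plates and incubated at 37 °C for 18–20 h. The lowest concentration giving no colonies is reported. At least triplicate.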

Staphylococcus aureus [16] = experiment: Bactericidal activity against methicillin-resistant Staphylococcus aureus USA300 preincubated for 20 hrs followed by agar plating and measured after 18 to 20 hrs; type: functional; summary of the method: as §2
Staphylococcus aureus [17] = experiment: Potentiation of sulfamethoxazole-mediated antibacterial activity against methicillin-susceptible Staphylococcus aureus ATCC 29213 assessed as sulfamethoxazole MIC after 20 hrs by CLSI microdilution assay (reference value: 100 microg/ml); type: functional; conditions: ATCC 29213, 20 h
A549 = experiment: Cytotoxicity against human A549 cells after 24 to 48 hrs by fluorescence-based assay; type: cell-based
Summary of the method: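 A549 cells, ~10^4 per well in DMEM, given 2-fold serial dilutions of compound (DMSO stock diluted in DMEM). Incubated at 37 °C, 5% CO2. PrestoBlue added for 1 h, then fluorescence read at excitation 535 nm and emission 610 nm as a measure of viable cells.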

Staphylococcus aureus [18] = experiment: Bactericidal activity against methicillin-susceptible Staphylococcus aureus ATCC 29213 preincubated for 20 hrs followed by agar plating and measured after 18 to 20 hrs; type: functional
Summary of the method: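 Broth microdilution per CLSI guideline. Compounds diluted 2-fold in MHB from 100 mM DMSO stocks. Inoculum ~10^5 CFU/mL final, from overnight TSB culture diluted in PBS. Plates incubated at 37 °C. Wells without growth by optical density spread on TSA and incubated at 37 °C. MBC is the lowest concentration giving no colonies. At least triplicate.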

SMILES | MIC (Staphylococcus aureus [1]) | FIC (Staphylococcus aureus [2]) | fractional inhibitory concentration index (FICI) (Staphylococcus aureus [3]) | FIC (Staphylococcus aureus [4]) | MIC (Staphylococcus aureus [5]) | fractional inhibitory concentration index (FICI) (Staphylococcus aureus [6]) | zone of inhibition at 5 µg/disc (Staphylococcus aureus [7]) | FIC (Staphylococcus aureus [8]) | fractional inhibitory concentration index (FICI) (Staphylococcus aureus [9]) | zone of inhibition at 5 µg/disc (Staphylococcus aureus [10]) | MIC (Staphylococcus aureus [11]) | MIC (Staphylococcus aureus [12]) | MIC (Staphylococcus aureus [13]) | zone of inhibition at 5 µg/disc (Staphylococcus aureus [14]) | MBC (Staphylococcus aureus [15]) | MBC (Staphylococcus aureus [16]) | MIC (Staphylococcus aureus [17]) | IC50 (A549) | MBC (Staphylococcus aureus [18])
COc1cc(Cc2cnc(N)nc2N)cc(Cl)c1OC | 5 µg/mL (≈ 17 µM) | 0.06 | 0.12 | 0.06 | 2.5 µg/mL (≈ 8.48 µM) | 0.12 | 18.1 mm | 0.06 | 0.12 | 6 mm | 12.5 µg/mL | 6.25 µg/mL | 1.25 µg/mL (≈ 4.24 µM) | 15.1 mm | 10 µg/mL (≈ 33.9 µM) | 2.5 µg/mL (≈ 8.48 µM) | 6.25 µg/mL | 467 µM | 1.25 µg/mL (≈ 4.24 µM)
COc1cc(Cc2cnc(N)nc2N)cc(Br)c1OC | 5 µg/mL (≈ 14.7 µM) | 0.06 | 0.12 | 0.06 | 1.25 µg/mL (≈ 3.69 µM) | 0.12 | 20.4 mm | 0.06 | 0.18 | 6 mm | 12.5 µg/mL | 6.25 µg/mL | 1.25 µg/mL (≈ 3.69 µM) | 17.4 mm | 5 µg/mL (≈ 14.7 µM) | 1.25 µg/mL (≈ 3.69 µM) | 6.25 µg/mL | 321 µM | 1.25 µg/mL (≈ 3.69 µM)
COc1cc(Cc2cnc(N)nc2N)cc(I)c1OC | 2.5 µg/mL (≈ 6.47 µM) | 0.06 | 0.09 | 0.03 | 1.25 µg/mL (≈ 3.24 µM) | 0.12 | 22.8 mm | 0.06 | 0.12 | 6 mm | 12.5 µg/mL | 6.25 µg/mL | 1.25 µg/mL (≈ 3.24 µM) | 21 mm | 5 µg/mL (≈ 12.9 µM) | 1.25 µg/mL (≈ 3.24 µM) | 3.13 µg/mL | 266 µM | 1.25 µg/mL (≈ 3.24 µM)
